# Test results as given in ChEMBL document CHEMBL2331309, “2,3-Diarylpropenoic acids as selective non-steroidal inhibitors of type-5 17β-hydroxysteroid dehydrogenase (AKR1C3)” (Eur J Med Chem, 2013).
# Substitutions are numbered along the chain they refer to. Calls of active or inactive are those of the source. The calls are words filed in the database; no cut-off is given here.
# What was measured:
# [1] = molecular target: T1, Aldo-keto reductase family 1 member C1 (Homo sapiens, UniProt Q04828); assay: Inhibition of human recombinant AKR1C1 expressed in Escherichia coli assessed as decrease in oxidation of 1-acenaphthenol substrate by spectrophotometric analysis
# T1 sequence (Q04828 whole entry): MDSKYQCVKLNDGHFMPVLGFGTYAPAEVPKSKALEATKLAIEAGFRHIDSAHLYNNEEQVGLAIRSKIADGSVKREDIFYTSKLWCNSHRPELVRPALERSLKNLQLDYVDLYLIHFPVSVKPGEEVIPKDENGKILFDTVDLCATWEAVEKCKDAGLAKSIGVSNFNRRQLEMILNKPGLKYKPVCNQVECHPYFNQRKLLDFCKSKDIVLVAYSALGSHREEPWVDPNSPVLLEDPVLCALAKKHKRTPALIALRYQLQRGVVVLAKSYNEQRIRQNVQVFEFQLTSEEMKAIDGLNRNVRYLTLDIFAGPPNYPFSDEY
# Procedure, shortened: (§1)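 IC50 measured for compounds giving over 50% inhibition at 100 μM. Assay uses 1-acenaphthenol oxidation with 2.3 mM NAD⁺ in pH 9.0 100 mM phosphate buffer with 0.005% Triton X-114 and 5% DMSO. AKR1C1 runs at 30 μM substrate and 0.3 μM enzyme; AKR1C2 at 50 μM substrate and 0.2 μM enzyme. Initial rates come from NADH at 340 nm. IC50 is read from log[inhibitor] versus % inhibition plots.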
# [2] = molecular target: T2, Aldo-keto reductase family 1 member C2 (Homo sapiens) (UniProt P52895); assay: Inhibition of recombinant AKR1C2 (unknown origin) assessed as decrease in oxidation of 1-acenaphthenol substrate at 100 uM by spectrophotometric analysis
# T2 sequence (whole entry): T1 sequence (Q04828 whole entry) with T38V, R47H, L54V, C87S, V151M, R170H, Q172L
# Procedure, shortened: (§2)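 Single-point screen at 100 μM compound. Recombinant enzyme oxidizes 1-acenaphthenol with 2.3 mM NAD⁺ in 100 mM phosphate buffer pH 9.0, 0.005% Triton X-114, 5% DMSO. AKR1C1: 30 μM substrate (Km), 0.3 μM enzyme. AKR1C2: 50 μM substrate (Km), 0.2 μM enzyme. NADH formation read at 340 nm from initial velocities. Result given as % inhibition.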
# [3] = molecular target: T3, Aldo-keto reductase family 1 member C1 (Homo sapiens) (UniProt Q04828); assay: Inhibition of human recombinant AKR1C1 expressed in Escherichia coli assessed as decrease in oxidation of 1-acenaphthenol substrate at 100 uM by spectrophotometric analysis; procedure, shortened: as §2
# T3 sequence (whole entry): T1 sequence (Q04828 whole entry)
# [4] = molecular target: T4, Aldo-keto reductase family 1 member C2 (Homo sapiens, UniProt P52895); assay: Inhibition of recombinant AKR1C2 (unknown origin) assessed as decrease in oxidation of 1-acenaphthenol substrate by spectrophotometric analysis; procedure, shortened: as §1
# T4 sequence (P52895 whole entry): T1 sequence (Q04828 whole entry) with T38V, R47H, L54V, C87S, V151M, R170H, Q172L
# [5] = molecular target: T5, Aldo-keto reductase family 1 member C3 (Homo sapiens, UniProt P42330); assay: Inhibition of recombinant AKR1C3 (unknown origin) assessed as decrease in oxidation of 1-acenaphthenol substrate by spectrophotometric analysis
# T5 sequence (P42330 whole entry): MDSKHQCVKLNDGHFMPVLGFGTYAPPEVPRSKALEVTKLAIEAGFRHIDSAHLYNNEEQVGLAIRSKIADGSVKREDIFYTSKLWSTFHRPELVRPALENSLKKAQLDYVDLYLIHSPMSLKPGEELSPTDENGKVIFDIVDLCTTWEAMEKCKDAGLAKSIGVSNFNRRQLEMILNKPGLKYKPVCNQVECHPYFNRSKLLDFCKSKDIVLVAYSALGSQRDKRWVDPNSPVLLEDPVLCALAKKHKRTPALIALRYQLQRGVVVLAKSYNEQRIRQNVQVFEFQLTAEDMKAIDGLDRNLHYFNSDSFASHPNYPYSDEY
SMILES,IC50 [1] [µM],inhibition [2],inhibition [3],IC50 [4] [µM],IC50 [5] [µM]
CS(=O)(=O)c1ccc(/C=C(/C(=O)O)c2ccc(F)cc2)cc1,23.3,69.7%,86.1%,44.6,–
CS(=O)(=O)c1ccc(/C=C(/C(=O)O)c2ccccc2)cc1,30.8,61.4%,77.6%,34.4,139
COc1ccc(/C=C(/C(=O)O)c2cc(OC)c(OC)c(OC)c2)cc1OC,–,0.6%,6.1%,–,–
COc1ccc(/C=C(/C(=O)O)c2cc(OC)c(OC)c(OC)c2)cc1F,–,9.9%,-5.2%,–,–
CS(=O)(=O)c1ccc(/C(=C\c2cccc(O)c2)C(=O)O)cc1,–,inactive,inactive,–,–
CS(=O)(=O)c1ccc(/C(=C\c2cccc(Br)c2)C(=O)O)cc1,–,58.3%,34.8%,74.3,13.6
COc1cc(/C(=C\c2cccc(OC(C)=O)c2)C(=O)O)cc(OC)c1OC,–,27%,40%,–,–
COc1cc(/C=C(/C(=O)O)c2ccc(S(C)(=O)=O)cc2)cc(OC)c1OC,–,inactive,inactive,–,–
CS(=O)(=O)c1ccc(/C=C(/C(=O)O)c2ccc3c(c2)OCO3)cc1,–,24.2%,45.2%,–,–
COc1ccc(/C=C(/C(=O)O)c2cc(OC)c(OC)c(OC)c2)cc1,–,4.3%,15.1%,–,–
CSc1ccc(/C=C(/C(=O)O)c2ccccc2)cc1,12.3,59.1%,87%,41.2,30.2
CS(=O)(=O)c1ccc(/C(=C\c2ccc(O)cc2)C(=O)O)cc1,–,inactive,inactive,–,–
CS(=O)(=O)c1ccc(/C(=C\c2ccc(O)c(O)c2)C(=O)O)cc1,–,27.2%,46.5%,–,33.1
CC(=O)NS(=O)(=O)c1ccc(/C=C(/C(=O)O)c2ccccc2)cc1,8.7,87.3%,97.8%,25.2,–
CS(=O)(=O)c1ccc(/C(=C\c2ccc(F)cc2)C(=O)O)cc1,–,9.2%,21%,–,43.1
COc1cc(/C(=C\c2cccc(F)c2)C(=O)O)cc(OC)c1OC,–,55.9%,7.8%,77,–
CS(=O)(=O)c1ccc(/C=C(/C(=O)O)c2cccc(Cl)c2)cc1,19.3,66.4%,75.9%,23.1,76.7
CS(=O)(=O)c1ccc(/C(=C\c2ccc(Br)cc2)C(=O)O)cc1,–,19.2%,28.7%,–,4.9
Cc1ccc(/C=C(/C(=O)O)c2ccc(S(C)(=O)=O)cc2)cc1,–,1.1%,inactive,–,13.4
CSc1ccc(/C=C(/C(=O)O)c2ccc(Cl)cc2)cc1,6.6,75.2%,88.1%,27.3,8.3
CS(=O)(=O)c1ccc(/C=C(/C(=O)O)c2ccc(Cl)cc2)cc1,15.7,63.4%,89.6%,26.9,86.6

SMILES,IC50 [1] [µM],inhibition [2],inhibition [3],IC50 [4] [µM],IC50 [5] [µM]
CSc1ccc(-c2ccc(/C=C(/C(=O)O)c3ccc(S(C)(=O)=O)cc3)cc2)cc1,–,57.4%,64.7%,–,–
COc1cc(/C(=C\c2ccc3ccccc3c2)C(=O)O)cc(OC)c1OC,–,15.9%,9.6%,–,–
COc1ccc(/C=C(/C(=O)O)c2cc(OC)c(OC)c(OC)c2)cc1OC(C)=O,–,3.2%,8%,–,–
CS(=O)(=O)c1ccc(/C=C(/C(=O)O)c2ccc(S(C)(=O)=O)cc2)cc1,–,inactive,inactive,–,51
COc1ccc(/C=C(/C(=O)O)c2cc(OC)c(OC)c(OC)c2)cc1O,–,20.6%,14.4%,–,121
COc1ccc(/C=C(/C(=O)O)c2ccc(S(C)(=O)=O)cc2)cc1,–,inactive,inactive,–,36.9
CS(=O)(=O)c1ccc(/C(=C\c2ccc(Cl)cc2)C(=O)O)cc1,–,24.3%,34.7%,–,10.8
COc1ccc(/C=C(/C(=O)O)c2cccc3ccccc23)cc1OC,–,77.8%,29.4%,24.2,128
CSc1ccc(/C=C(/C(=O)O)c2cccc(Cl)c2)cc1,19.1,78.3%,81.7%,20.8,17
CCc1ccc(/C=C(/C(=O)O)c2ccc(S(C)(=O)=O)cc2)cc1,–,inactive,inactive,–,13.6
COc1cc(/C(=C\c2cccc3ccccc23)C(=O)O)cc(OC)c1OC,–,13.8%,6.4%,–,–
CSc1ccc(/C=C(/C(=O)O)c2ccc(S(C)(=O)=O)cc2)cc1,–,14.4%,43.8%,–,5.8
CC(=O)NS(=O)(=O)c1ccc(/C=C(/C(=O)O)c2ccc(S(C)(=O)=O)cc2)cc1,–,10.6%,5.9%,–,–
CS(=O)(=O)c1ccc(/C(=C\c2cccc(F)c2)C(=O)O)cc1,–,27%,15.4%,–,38.9
COc1ccc(/C=C(/C(=O)O)c2ccc3ccccc3c2)cc1OC,–,39.6%,9.7%,–,38.7
CS(=O)(=O)c1ccc(/C(=C\c2ccc(C(F)(F)F)cc2)C(=O)O)cc1,–,18.4%,3.5%,–,23.3
CS(=O)(=O)c1ccc(/C(=C\c2cccc(Cl)c2)C(=O)O)cc1,–,43%,44.5%,–,16.8
CS(=O)(=O)c1ccc(/C(=C\c2ccccc2)C(=O)O)cc1,–,27.3%,26.3%,–,69.8
CC(=O)O[C@]1(C(C)=O)CC[C@H]2[C@@H]3C[C@H](C)C4=CC(=O)CC[C@]4(C)[C@H]3CC[C@@]21C [MEDROXYPROGESTERONE ACETATE],1.8,–,–,4.1,0.3
O=C(O)/C(=C/c1ccccc1)c1ccccc1,7.9,47.5%,90.1%,–,–
